Assays:
Assay type in all cases: ADME, organism-based
Settings in all cases: in vivo
Mus musculus [1] = assay: Cmax in Pseudomonas aeruginosa infected neutropenic Swiss mouse at 5 mg/kg, sc; parameters: dose 5 mg/kg, route subcutaneous
Method in brief: (§1)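 Single s.c. colistin (sulfate) dose (5, 10, 20 or 40 mg/kg) in neutropenic thigh-infected mice; central-vein blood at 6–8 times over 10 h, 4 mice per time; plasma colistin by HPLC (0.10–4.00 mg/liter calibration). Unbound levels from concentration-dependent fu (equilibrium dialysis, pH 7.4 phosphate buffer, 21 h, 37°C); parameters by noncompartmental analysis.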

Mus musculus [2] = assay: Cmax in Pseudomonas aeruginosa infected neutropenic Swiss mouse at 10 mg/kg, sc; parameters: dose 10 mg/kg, route subcutaneous; method in brief: as §1
Mus musculus [3] = assay: Cmax in Pseudomonas aeruginosa infected neutropenic Swiss mouse at 20 mg/kg, sc; parameters: dose 20 mg/kg, route subcutaneous; method in brief: as §1
Mus musculus [4] = assay: Cmax in Pseudomonas aeruginosa infected neutropenic Swiss mouse at 40 mg/kg, sc; parameters: dose 40 mg/kg, route subcutaneous; method in brief: as §1
Mus musculus [5] = assay: Tmax in Pseudomonas aeruginosa infected neutropenic Swiss mouse at 5 mg/kg, sc; parameters: dose 5 mg/kg, route subcutaneous; method in brief: as §1
Mus musculus [6] = assay: Tmax in Pseudomonas aeruginosa infected neutropenic Swiss mouse at 10 mg/kg, sc; parameters: dose 10 mg/kg, route subcutaneous; method in brief: as §1
Mus musculus [7] = assay: Tmax in Pseudomonas aeruginosa infected neutropenic Swiss mouse at 20 mg/kg, sc; parameters: dose 20 mg/kg, route subcutaneous; method in brief: as §1
Mus musculus [8] = assay: Tmax in Pseudomonas aeruginosa infected neutropenic Swiss mouse at 40 mg/kg, sc; parameters: dose 40 mg/kg, route subcutaneous; method in brief: as §1
Mus musculus [9] = assay: Apparent volume of distribution to bioavailability in Pseudomonas aeruginosa infected neutropenic Swiss mouse at 5 mg/kg, sc; method in brief: as §1
Mus musculus [10] = assay: Apparent volume of distribution to bioavailability in Pseudomonas aeruginosa infected neutropenic Swiss mouse at 10 mg/kg, sc; method in brief: as §1
Mus musculus [11] = assay: Apparent volume of distribution to bioavailability in Pseudomonas aeruginosa infected neutropenic Swiss mouse at 20 mg/kg, sc; method in brief: as §1
Mus musculus [12] = assay: Apparent volume of distribution to bioavailability in Pseudomonas aeruginosa infected neutropenic Swiss mouse at 40 mg/kg, sc; method in brief: as §1
Mus musculus [13] = assay: Half life in Pseudomonas aeruginosa infected neutropenic Swiss mouse at 5 mg/kg, sc; parameters: dose 5 mg/kg, route subcutaneous; method in brief: as §1
Mus musculus [14] = assay: Half life in Pseudomonas aeruginosa infected neutropenic Swiss mouse at 10 mg/kg, sc; parameters: dose 10 mg/kg, route subcutaneous; method in brief: as §1
Mus musculus [15] = assay: Half life in Pseudomonas aeruginosa infected neutropenic Swiss mouse at 20 mg/kg, sc; parameters: dose 20 mg/kg, route subcutaneous; method in brief: as §1
Mus musculus [16] = assay: Half life in Pseudomonas aeruginosa infected neutropenic Swiss mouse at 40 mg/kg, sc; parameters: dose 40 mg/kg, route subcutaneous; method in brief: as §1

COLISTIMETHATE SODIUM
Cmax (Mus musculus [1]): 310 ng/mL | Cmax (Mus musculus [2]): 1440 ng/mL | Cmax (Mus musculus [3]): 3290 ng/mL | Cmax (Mus musculus [4]): 8890 ng/mL | Tmax (Mus musculus [5]): 1 h | Tmax (Mus musculus [6]): 0.5 h | Tmax (Mus musculus [7]): 2 h | Tmax (Mus musculus [8]): 2 h | Vc/F (Mus musculus [9]): 10.1 L/kg | Vc/F (Mus musculus [10]): 4.63 L/kg | Vc/F (Mus musculus [11]): 4.88 L/kg | Vc/F (Mus musculus [12]): 3.27 L/kg | t1/2 (Mus musculus [13]): 0.298 h | t1/2 (Mus musculus [14]): 1.14 h | t1/2 (Mus musculus [15]): 1.34 h | t1/2 (Mus musculus [16]): 1.39 h
